Measured values from different studies.
Protocols differ between the studies behind these lines.

Cc1cccc(/C=C/C(=O)Nc2cccc(-c3ccnc(N4CCC(CO)CC4)c3)c2)c1 — inhibition (A549; cell growth or viability, MTT; 5 µM): 52.9%
COc1cccc2c1C(=O)c1c(O)c3c(c(O)c1C2=O)C[C@@](O)(C(=O)CO)C[C@@H]3O[C@H]1C[C@H](N)[C@H](O)[C@H](C)O1 — viability (A549; cell growth or viability, MTT; 25 µg/mL, 48 h, serum-free): 38.2%
O=C1O[C@H]([C@@H](O)CO)C(O)=C1O — IC50 (ABTS scavenging): 350 µM
O=C(NC(=S)Nc1ccccn1)c1ccco1 — IC50 (Leishmania donovani; parasite growth, resazurin; promastigote): 2.3 µM
Cc1c(Cc2ccccc2)c(=O)oc2c(C)c(OCC(=O)NN=Cc3ccc(Cl)cc3)ccc12 — viability (PC-3; cell growth or viability, MTT; 250 µg/mL): 29%
O=C(C=Cc1ccccc1)Nc1cccc(-c2ccnc(N3CCC(O)CC3)c2)c1 — inhibition (A549; cell growth or viability, MTT; 5 µM): 54.8%
C=CCNC(=S)NNC(=O)COc1ccc2c(C)c(CC)c(=O)oc2c1C — viability (PC-3; cell growth or viability, MTT; 31.25 µg/mL): 99.9%
O=C(NC(=S)Nc1ccccc1O)c1ccco1 — IC50 (Leishmania donovani; parasite growth, resazurin; promastigote): 2.46 µM
C=CC(=O)NC1CCN(c2ncc3ncnc(Nc4ccc(Oc5ccc6c(c5)ncn6C)c(C)c4)c3n2)CC1 — EC50 (NCI-H2170; cell growth or viability): 0.038 µM
CCCOc1ccc2c(C)c(CC)c(=O)oc2c1C — viability (PC-3; cell growth or viability, MTT; 250 µg/mL): 26.3%
O=C(NC(=S)Nc1ccccn1)c1cccs1 — IC50 (Leishmania donovani; parasite growth, resazurin; promastigote): 1.26 µM
Cc1c(C)c2c(c(C)c1O)CCC(C)(C(=O)O)O2 (stereo not shown) — IC50 (ABTS scavenging): 160 µM
CCCCCCCCCCCCCCCCOP(=O)([O-])OCC[N+](C)(C)C — IC50 (Leishmania donovani; parasite growth, resazurin; promastigote): 1.97 µM
O=C1O[C@H]([C@@H](O)CO)C(O)=C1O — IC50 (ABTS scavenging, absorbance; 30 min): 11.3 µM
O=C(NC(=S)Nc1cccc(O)c1)c1ccco1 — IC50 (Leishmania donovani; parasite growth, resazurin; promastigote): 0.48 µM
Cc1c(Cc2ccccc2)c(=O)oc2c(C)c(OCC(=O)NN=Cc3ccco3)ccc12 — viability (PC-3; cell growth or viability, MTT; 250 µg/mL): 11.1%
